The full list was thinned out, with hits kept by preference.
FLuc inhib CS: Photinus pyralis luciferase inhibition counter-screen. ATPLite firefly luciferase biochemical luminescence, 10 min. AID 1006. 1.5% of 200,000 active. inhibition, % at 10 µM. P08659;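 active = inhibition above about 50% when tested at 10 µM, limit read from the data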
Diaphorase act: counter-screen for diaphorase-based assays: diaphorase activators and chemical reducers; Diaphorase/resazurin coupled assay, resorufin fluorescence, 16 min; hits give high values; 1 = vehicle wells, 0 = NADH-free wells; activation factor at 20 µM; 0.005% of 190,000 active; AID 1229;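 active = diaphorase activity raised at least twofold by the compound at 20 µM; inactive = activation factor below 2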
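Test system: Clostridium kluyveri diaphorase, purified enzyme; input: enzyme 0.07 U/mL final; buffer or medium: 50 mM HEPES pH 7.4 with 4.542 mM MgCl2, 0.005% Tween 20; also added: 0.114 mM NADH and 0.1 mM resazurin, final amounts; schedule: 16 min enzyme reaction, ambient temperature; technique: fluorescence of resorufin, 544 nm excitation, 590 nm emission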
FLuc act counter: firefly luciferase counter-screen for stimulation assays | P08659 | ATPlite luciferase biochemical, luminescence, 10 min; 0 = ATP-free wells, 1 = DMSO control | activation factor at 10 µM | 200,000 tested, under 10 active;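 active = luciferase activation factor, scaled between plate controls, of at least 2 with compound at 10 µM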
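Assay system: Luciferase/luciferin detection reagent, cell-free biochemical luciferase assay / Read-out: luciferase activation / Benchmarks: No-ATP low control, compound-free enzyme-plus-ATP high control / Medium: PBS buffer for ATP / Detection: luminescence measurement of luciferase light output / Schedule: 10 min at ambient temperature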
ABCB6 inh MLPCN: blocks the human ABCB6 transporter | Q9NP58 | K562-ABCB6 porphyrin accumulation, flow cytometry, 1 h; hits give low values | fluorescence ratio to DMSO, % at 10 µM | 0.19% of 360,000 active;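 active = fluorescence ratio to DMSO below 75%, the collection mean minus 3 SD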;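 note: signal is porphyrin accumulated inside mitochondria; 100% equals median channel fluorescence of DMSO control wells; lower ratio means ABCB6 inhibition with less porphyrin fluorescence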
ABCB1 inh: inhibitors of human ABCB1 transporter, ABCG2 counter-screen; P08183; CCRF-Adr cells, JC-1 efflux, flow cytometry; inhibition, % at 6.6 µM; 0.067% of 190,000 active; AID 1326; in the data active = inhibition above about 40%;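 note: 0% = vehicle and 100% = reference inhibitor; higher value means more JC-1 retained so stronger ABCB1 efflux block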
ABCG2 inh: blocks JC-1 efflux by human ABCG2 transporter; inhibition, % at 6.6 µM; IgMXP3 cells, flow cytometry; 0.1% of 190,000 active;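 active = inhibition above 80%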;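 note: 0% = DMSO and 100% = nicardipine control wells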
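Assay system – ABCG2 IgMXP3 and barcoded ABCB1 CCRF-Adr cell mix · Input – 3 million cells/mL in well · Reagent – JC-1 fluorescent substrate · Compound – single test compound dose, 6.6 µM final · Timing – 10 min exposure at 25 °C with rotation, no wash · Detection – flow cytometry of retained JC-1 fluorescence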
* = called active by the depositor; . = not tested or not shown.

SMILES	FLuc inhib CS	Diaphorase act	FLuc act counter	ABCB6 inh MLPCN	ABCB1 inh	ABCG2 inh
CCc1ccc2oc(-c3cc(N=Cc4cccc(OC)c4O)ccc3O)nc2c1	84.1*	0.9	0.2	.	0.1	0.5
Cc1cc(C(=O)CSc2nncs2)c(C)n1Cc1ccco1	73.8*	0.9	0.3	92.0	0.5	2.4
Cc1ccc(-c2ccc(SCC(=O)NC3CCCC3)nn2)cc1	.	.	.	96.0	.	.
COc1ccccc1N1CCN(C(=O)CNC(=O)c2cn(-c3ccccc3OC)c(=O)c3ccccc23)CC1	42.1	0.9	0.6	93.0	0.9	1.8
COc1cc(/C=N/Nc2ccccn2)ccc1OCC(C)C	18.6	1	0.8	99.0	0.3	6.5
CN(Cc1ccccc1F)C(=O)CN1c2cccc3cccc(c23)S1(=O)=O	.	.	.	100.0	.	.
Cc1c(C=Nc2ccc(S(=O)(=O)CCO)cc2)c(O)[nH]c(=O)c1C#N	.	.	.	97.0	.	.
O=C(Nc1ccc(N2CCCCC2)cc1)c1ccccn1	97.4*	1	0	173.0	0.6	2.1
O=C(COc1ccc(Cl)cc1)NCCS(=O)(=O)N1CCN(c2ccccc2F)CC1	.	.	.	95.0	.	.
C[C@H]1CCCCO[C@H](CN(C)Cc2ccccc2)[C@@H](C)CN([C@@H](C)CO)C(=O)c2cc(NC(=O)CCC(F)(F)F)ccc2O1	.	.	.	93.0	.	.
COc1ccccc1C(=O)Nc1cc(C)on1	.	.	.	97.0	.	.
CCC(=O)C1CCCN(C(=O)c2cccc(OC3CCN(S(C)(=O)=O)CC3)c2)C1 (centres undefined)	.	.	.	98.0	.	.
COc1ccc(C(=O)N=c2sc3ccccc3n2C)cc1	69.1*	0.8	0.3	93.0	-0.2	9.2
CCS(=O)(=O)c1ncc(Cl)c(C(=O)Nc2ccc(S(=O)(=O)N3CCCC(C)C3)cc2)n1 (centres undefined)	.	.	.	29.0*	.	.
Oc1cccc(/C=N/Nc2cccc3cccnc23)c1	80.9*	0.6	0.2	104.0	0.4	6.3
COc1ccccc1-c1cc(C(=O)Nc2cccnc2)no1	62.1*	0.8	0.4	89.0	1.0	24.6
CN(C)Cc1ccccc1CNC(=O)c1cccc(S(=O)(=O)Nc2ccc3c(c2)OCO3)c1	.	.	.	100.0	.	.
CCOC(=O)COc1ccc2c(=O)c(-c3ccccc3)coc2c1	.	.	.	95.0	.	.
CCC1CCCCN1S(=O)(=O)c1ccc(NC(=O)c2nc(S(C)(=O)=O)ncc2Cl)cc1 (centres undefined)	.	.	.	62.0*	.	.
CCCc1nnc(SCC(=O)NC2CC2)n1C	.	.	.	95.0	.	.
COc1cc(NC(=O)C[n+]2ccc(C(=O)c3ccccc3)cc2)cc(OC)c1	.	.	.	104.0	.	.
CC(C)(C)OC(=O)N/N=C\c1cccnc1	77.6*	0.9	0.2	94.0	0.3	5.6
O=c1c2ccccc2nc2ccc(NCc3cccs3)nn12	59.1*	0.9	0.4	96.0	0.6	17.3
COC(=O)c1sccc1-c1ccc(/C=N/OC(=O)c2ccccc2)o1	-3.2	0.9	1	54.0*	0.0	0.2
CSc1nnc(NC(=O)c2nc(S(=O)(=O)Cc3ccccc3F)ncc2Cl)s1	.	.	.	96.0	.	.
SMILES	FLuc inhib CS	Diaphorase act	FLuc act counter	ABCB6 inh MLPCN	ABCB1 inh	ABCG2 inh
CC(=N/O)/C(C)=N\NC(=O)c1ccccn1	51.2*	0.9	0.5	93.0	3.0	8.3
O=C(N=Nc1c(O)[nH]c2ccccc12)c1ccc2c(c1)OCO2	93.1*	0.9	0.1	96.0	0.7	12.4
CCOC(=O)C1CCCN(C/C=C/c2ccccc2)C1 (centres undefined)	.	.	.	97.0	.	.
COc1ccccc1C(=O)N(C)c1nnc(-c2ccccc2)s1	.	.	.	90.0	.	.
CCn1cnc2cc(NCc3nc4ccccc4n3C)ccc21	52.8*	0.9	0.5	100.0	1.2	47.2
c1ccc(-c2ccc(-c3cn4c(n3)CCC4)cc2)cc1	65.2*	0.7	0.3	94.0	0.9	4.9
COc1ccc(/C=C/C(=O)Nc2cccc(C(C)=O)c2)cc1	69.6*	1	0.3	89.0	.	-0.3
Cn1c(-c2ccccc2)cnc1SCc1nc2ccccc2c(=O)[nH]1	60.8*	0.8	0.4	93.0	0.1	0.4
O=C1CSC(=Nc2ccc(Cl)cc2)N1Cc1cccnc1	.	.	.	94.0	.	.
CCC(=O)Nc1nc2ccc(S(C)(=O)=O)cc2s1	-4.5	0.9	1	87.0	2.4	23.2
CCCCS/C(N)=N/N=C/c1cc(C)ccc1O	3.9	0.9	1	91.0	0.5	6.5
COc1ccc(CCNC(=O)CCS(=O)(=O)c2ccc3c(c2)NC(=O)CO3)cc1OC	.	.	.	106.0	.	.
Cc1nnc(SCc2cnc(-c3ccc(C(C)C)cc3)s2)n1C	95.2*	0.9	0	95.0	-1.7	-0.7
CCCCNC(=O)c1ccc2nc(CC)c(N(C)Cc3ccc(OC)cc3)n2c1	.	.	.	96.0	.	.
Cc1ccc(-c2nc(N)s[n+]2-c2ccccc2)cc1	79.7*	0.7	0.2	91.0	-0.5	-2.9
Cc1ccc(NC(=S)c2nc3ccccc3[nH]2)c(C)c1	84.8*	0.9	0.2	99.0	-0.7	-4.8
Cc1ccc(C(=O)NCCc2c[nH]c3ccccc23)s1	.	.	.	98.0	.	.
COc1ccc2c(c1)CC/C2=N\OC(=O)c1ccccc1C	74.7*	0.9	0.3	88.0	0.6	1.5
Fc1cccc(/C=N/Nc2ccccn2)c1	20.7	1.1	0.8	100.0	0.5	6.6
O=c1c2ccccc2nc(N/N=C/c2c(O)ccc3ccccc23)n1O	87.9*	0.9	0.1	117.0	-0.8	-2.7
Cc1ccc(S(=O)(=O)Oc2ccc(/C=N/NC(=O)c3nn(C)cc3Cl)cc2)cc1	-4.9	0.8	1	83.0	0.6	4.4
c1ccc2oc(-c3ccc4nc[nH]c4c3)nc2c1	67.9*	0.9	0.3	94.0	0.6	4.0
CCCSc1nc2sc3c(c2c(=O)[nH]1)CC(C)(CC)OC3 (centres undefined)	.	.	.	96.0	.	.
COCOc1cccc(CN2CCC2(C)C(=O)Nc2cc(OC)ccc2OC)c1 (centres undefined)	.	.	.	101.0	.	.
CCC(Cc1ccccc1)OC(=O)c1ccccc1C(=O)O (centres undefined)	.	.	.	107.0	.	.
Cc1nc(-c2coc3cc(O)c(C)cc3c2=O)cs1	82.7*	0.8	0.2	101.0	-0.1	3.5
CC(C)n1cnc2cc(NCc3nc4ccccc4n3C)ccc21	54.2*	1	0.5	98.0	0.9	13.8
CC(=O)c1ccc(NC(=O)CN2C(=O)/C(=C/C=C/c3ccccc3)SC2=S)cc1	1.1	0.8	1	106.0	-1.3	-6.3
O=C(N/N=C\c1ccc(F)cc1)c1ccc(F)cc1	58.4*	1.1	0.4	98.0	0.0	10.1
